# Results: ChEMBL document CHEMBL4052700, “Synthesis and biological evaluation of JL-A7 derivatives as potent ABCB1 inhibitors” (Bioorg Med Chem, 2017)
# pIC50: −log10 of the molar value. Where a name gives a salt, the structure may show the parent alone.
# Experiments:
# Type in all cases: cell-based
# [1] = molecular target: T1, ATP-dependent translocase ABCB1 (Homo sapiens, UniProt P08183); experiment: Inhibition of ABCB1 in human K562/A02 cells assessed as potentiation of adriamycin-induced cytotoxicity by measuring reduction in ADR IC50 at 5 uM measured after 48 hrs by MTT assay relative to ADR alone
# T1 sequence (P08183 whole entry): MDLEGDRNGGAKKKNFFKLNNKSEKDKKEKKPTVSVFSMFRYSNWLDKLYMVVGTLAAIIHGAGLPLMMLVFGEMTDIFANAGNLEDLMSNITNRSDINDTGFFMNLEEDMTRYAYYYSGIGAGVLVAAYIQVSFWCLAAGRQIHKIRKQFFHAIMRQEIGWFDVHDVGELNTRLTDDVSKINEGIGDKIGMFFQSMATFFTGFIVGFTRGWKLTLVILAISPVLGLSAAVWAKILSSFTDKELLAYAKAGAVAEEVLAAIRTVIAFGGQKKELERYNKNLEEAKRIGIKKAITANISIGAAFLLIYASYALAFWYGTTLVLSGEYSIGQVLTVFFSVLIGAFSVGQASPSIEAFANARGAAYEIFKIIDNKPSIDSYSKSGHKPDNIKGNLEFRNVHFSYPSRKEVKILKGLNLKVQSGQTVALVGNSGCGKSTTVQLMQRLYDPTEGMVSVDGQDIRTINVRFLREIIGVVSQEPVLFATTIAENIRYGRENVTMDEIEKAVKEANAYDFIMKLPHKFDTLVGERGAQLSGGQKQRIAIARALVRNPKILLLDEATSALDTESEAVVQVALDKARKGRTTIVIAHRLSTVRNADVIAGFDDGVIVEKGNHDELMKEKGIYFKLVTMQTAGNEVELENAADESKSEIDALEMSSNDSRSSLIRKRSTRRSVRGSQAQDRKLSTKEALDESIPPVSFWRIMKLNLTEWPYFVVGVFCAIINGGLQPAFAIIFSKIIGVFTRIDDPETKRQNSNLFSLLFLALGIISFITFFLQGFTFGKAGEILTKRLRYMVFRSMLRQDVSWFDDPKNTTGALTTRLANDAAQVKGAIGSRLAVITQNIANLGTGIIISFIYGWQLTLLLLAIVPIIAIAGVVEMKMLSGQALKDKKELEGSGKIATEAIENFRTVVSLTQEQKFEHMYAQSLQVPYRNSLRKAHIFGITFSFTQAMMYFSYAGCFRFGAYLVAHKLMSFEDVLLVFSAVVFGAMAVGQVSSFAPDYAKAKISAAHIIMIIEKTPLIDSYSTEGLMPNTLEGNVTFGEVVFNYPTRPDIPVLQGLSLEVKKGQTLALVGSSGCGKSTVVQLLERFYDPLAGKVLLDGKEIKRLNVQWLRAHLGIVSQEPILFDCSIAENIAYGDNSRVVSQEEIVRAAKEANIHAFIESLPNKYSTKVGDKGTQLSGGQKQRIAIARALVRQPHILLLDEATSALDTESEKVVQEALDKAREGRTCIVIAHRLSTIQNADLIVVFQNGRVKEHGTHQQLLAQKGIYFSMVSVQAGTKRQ
# Outline: (§1)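 K562/A02 cells in RPMI 1640 with 10% FBS, 1×10^4/well, grown 24 h. Graded ADM was given with the modulator (0.025–5.0 µM), 48 h at 37 °C, 5% CO2. MTT 4 h, A570. ADM IC50 came from dose–response curves. RF = ADM IC50 without modulator / IC50 with modulator. Triplicates, three independent runs, mean ± SD.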
# K562 = experiment: Cytotoxicity against human K562 cells after 48 hrs by MTT assay; conditions: K562, 48 h
# Outline: (§2)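 K562 (parental) and K562/A02 (ADM-resistant, ABCB1-overexpressing) cells, 1×10^4/well, grown 24 h. A graded dose of compound in medium was added, then 48 h at 37 °C under 5% CO2. MTT was added for 4 h at 37 °C and absorbance read at 570 nm. IC50 was taken from dose–response curves.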
# K562/A02 = experiment: Cytotoxicity against human K562/A02 cells after 48 hrs by MTT assay; conditions: K562/A02, 48 h; outline: as §2
# [2] = molecular target: T1, ATP-dependent translocase ABCB1; experiment: Inhibition of ABCB1 in human K562/A02 cells assessed as increase in doxorubicin accumulation after 90 mins by rhodamine123 staining based flow cytometric analysis; conditions: 1.5 h
# [3] = molecular target: T1, ATP-dependent translocase ABCB1; experiment: Inhibition of ABCB1 in human K562/A02 cells assessed as increase in adriamycin accumulation at 0.5 to 2.5 uM pretreated for 60 mins followed by ADR addition after 90 mins by fluorescence spectrophotometric method; conditions: 1.5 h
# Outline: (§3)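 ADM was then added at 20 µM for 90 min. Cells were washed three times with PBS at 4 °C. Retained intracellular ADM mean fluorescence intensity was read by fluorescence spectrophotometer. Three independent experiments, mean ± SD.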
# [4] = molecular target: T1, ATP-dependent translocase ABCB1; experiment: Inhibition of ABCB1 in human K562/A02 cells assessed as potentiation of adriamycin-induced cytotoxicity measured after 48 hrs by MTT assay; outline: as §1
# [5] = molecular target: T1, ATP-dependent translocase ABCB1; experiment: Inhibition of ABCB1 in human K562/A02 cells assessed as potentiation of adriamycin-induced cytotoxicity by measuring reduction in ADR IC50 at 2.5 uM measured after 48 hrs by MTT assay relative to ADR alone; outline: as §1
# [6] = molecular target: T1, ATP-dependent translocase ABCB1; experiment: Inhibition of ABCB1 in human K562/A02 cells assessed as potentiation of adriamycin-induced cytotoxicity by measuring reduction in ADR IC50 at 1 uM measured after 48 hrs by MTT assay relative to ADR alone; outline: as §1
# [7] = molecular target: T1, ATP-dependent translocase ABCB1; experiment: Inhibition of ABCB1 in human K562/A02 cells assessed as potentiation of adriamycin-induced cytotoxicity by measuring reduction in ADR IC50 at 0.5 uM measured after 48 hrs by MTT assay relative to ADR alone; outline: as §1
# [8] = molecular target: T1, ATP-dependent translocase ABCB1; experiment: Inhibition of ABCB1 in human K562/A02 cells assessed as potentiation of adriamycin-induced cytotoxicity by measuring reduction in ADR IC50 at 0.25 uM measured after 48 hrs by MTT assay relative to ADR alone; outline: as §1
# [9] = molecular target: T1, ATP-dependent translocase ABCB1; experiment: Inhibition of ABCB1 in human K562/A02 cells assessed as potentiation of adriamycin-induced cytotoxicity by measuring reduction in ADR IC50 at 0.1 uM measured after 48 hrs by MTT assay relative to ADR alone; outline: as §1
# [10] = molecular target: T1, ATP-dependent translocase ABCB1; experiment: Inhibition of ABCB1 in human K562/A02 cells assessed as potentiation of adriamycin-induced cytotoxicity by measuring reduction in ADR IC50 at 0.05 uM measured after 48 hrs by MTT assay relative to ADR alone; outline: as §1
# [11] = molecular target: T1, ATP-dependent translocase ABCB1; experiment: Inhibition of ABCB1 in human K562/A02 cells assessed as potentiation of adriamycin-induced cytotoxicity by measuring reduction in ADR IC50 at 0.025 uM measured after 48 hrs by MTT assay relative to ADR alone; outline: as §1
# [12] = molecular target: T1, ATP-dependent translocase ABCB1; experiment: Inhibition of ABCB1 in human K562/A02 cells assessed as potentiation of adriamycin-induced cytotoxicity by measuring reduction in ADR IC50 at 5 uM measured after 48 hrs by MTT assay relative to JL-A7
# [13] = molecular target: T1, ATP-dependent translocase ABCB1; experiment: Inhibition of ABCB1 in human K562/A02 cells assessed as potentiation of adriamycin-induced cytotoxicity by measuring reduction in ADR IC50 at 5 uM measured after 48 hrs by MTT assay relative to tariquidar
# [14] = molecular target: T1, ATP-dependent translocase ABCB1; experiment: Inhibition of ABCB1 in human K562/A02 cells assessed as potentiation of adriamycin-induced cytotoxicity by measuring reduction in ADR IC50 at 5 uM measured after 48 hrs by MTT assay relative to verapamil
# [15] = molecular target: T1, ATP-dependent translocase ABCB1; experiment: Inhibition of ABCB1 in human K562/A02 cells assessed as potentiation of adriamycin-induced cytotoxicity by measuring reduction in ADR IC50 measured after 48 hrs by MTT assay relative to ADR alone; outline: as §1
# [16] = molecular target: T1, ATP-dependent translocase ABCB1; experiment: Inhibition of ABCB1 in human K562/A02 cells assessed as potentiation of adriamycin-induced cytotoxicity by measuring ADR IC50 treated for 48 hrs followed by compound washout measured immediately by MTT assay relative to ADR alone
# Outline: (§4)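 Duration of reversal in K562/A02 cells. After modulator exposure, cells were tested without washout or after modulator removal followed by 0, 6, 12 or 24 h in drug-free medium. ADM IC50 was then found by MTT. RF = IC50 without modulator / IC50 with modulator. Two to three experiments, mean ± SD.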
# [17] = molecular target: T1, ATP-dependent translocase ABCB1; experiment: Inhibition of ABCB1 in human K562/A02 cells assessed as potentiation of adriamycin-induced cytotoxicity by measuring ADR IC50 treated for 48 hrs followed by compound washout measured after 6 hrs by MTT assay relative to ADR alone; outline: as §4
# [18] = molecular target: T1, ATP-dependent translocase ABCB1; experiment: Inhibition of ABCB1 in human K562/A02 cells assessed as potentiation of adriamycin-induced cytotoxicity by measuring ADR IC50 treated for 48 hrs followed by compound washout measured after 12 hrs by MTT assay relative to ADR alone; outline: as §4
# [19] = molecular target: T1, ATP-dependent translocase ABCB1; experiment: Inhibition of ABCB1 in human K562/A02 cells assessed as potentiation of adriamycin-induced cytotoxicity by measuring ADR IC50 treated for 48 hrs followed by compound washout measured after 24 hrs by MTT assay relative to ADR alone; outline: as §4
# [20] = molecular target: T1, ATP-dependent translocase ABCB1; experiment: Inhibition of ABCB1 in human K562/A02 cells assessed as increase in adriamycin accumulation pretreated for 60 mins followed by ADR addition after 90 mins by fluorescence spectrophotometric method; conditions: 1.5 h; outline: as §3
# [21] = molecular target: T1, ATP-dependent translocase ABCB1; experiment: Potency index, ratio of compound effect to verapamil effect for inhibition of ABCB1 in human K562/A02 cells assessed as increase in adriamycin accumulation at 5 uM; outline: as §3
# [22] = molecular target: T1, ATP-dependent translocase ABCB1; experiment: Inhibition of ABCB1 in human K562/A02 cells assessed as rhodamine123 efflux after 90 mins by flow cytometric analysis (reference value: 0.0231 +/- 0.0058 /s); conditions: 1.5 h
compound,measurement,setting,value
COc1cc2c(cc1OC)CN(CCn1cc(COc3ccccc3C(=O)Nc3ccccc3)nn1)CC2,fold change (FC),[1],3.8
same,pIC50,K562,< 4.00
same,pIC50,K562/A02,< 4.00
COc1cc2c(cc1OC)CN(CCn1cc(COc3ccccc3C(=O)Nc3cc(OC)c(OC)c(OC)c3)nn1)CC2,fold change (FC),[1],3
same,pIC50,K562,< 4.00
same,pIC50,K562/A02,< 4.00
COc1cc2c(cc1OC)CN(CCn1cc(COc3ccccc3C(=O)Nc3ccccc3[N+](=O)[O-])nn1)CC2,fold change (FC),[1],3.6
same,pIC50,K562,< 4.00
same,pIC50,K562/A02,< 4.00
COc1ccc(CCN(C)CCCC(C#N)(c2ccc(OC)c(OC)c2)C(C)C)cc1OC (stereo not drawn),inhibition (INH),[2],Dose-dependent effect
same,inhibition (INH),[3],Active
COc1cc2c(cc1OC)CN(CCn1cc(COc3ccccc3NC(=O)c3ccc(C(C)(C)C)cc3)nn1)CC2,fold change (FC),[1],28.2
same,pIC50,K562,< 4.00
same,pIC50,K562/A02,< 4.00
COc1cc2c(cc1OC)CN(CCn1cc(COc3ccccc3C(=O)Nc3cccc(C)c3)nn1)CC2,fold change (FC),[1],8
same,pIC50,K562,< 4.00
same,pIC50,K562/A02,< 4.00
COc1ccc(NC(=O)c2ccccc2OCc2cn(CCN3CCc4cc(OC)c(OC)cc4C3)nn2)cc1OC,fold change (FC),[1],12.4
same,pIC50,K562,< 4.00
same,pIC50,K562/A02,< 4.00
COc1cc2c(cc1OC)CN(CCn1cc(COc3ccccc3C(=O)Nc3ccccc3C)nn1)CC2,fold change (FC),[1],4.4
same,pIC50,K562,< 4.00
same,pIC50,K562/A02,< 4.00
COc1cc2c(cc1OC)CN(CCn1cc(COc3ccccc3C(=O)Nc3cccc([N+](=O)[O-])c3)nn1)CC2,fold change (FC),[1],3.5
same,pIC50,K562,< 4.00
same,pIC50,K562/A02,< 4.00
COc1cc2c(cc1OC)CN(CCn1cc(COc3ccccc3C(=O)Nc3ccc(F)cc3)nn1)CC2,fold change (FC),[1],11.7
same,pIC50,K562,< 4.00
same,pIC50,K562/A02,< 4.00
COc1ccc(NC(=O)c2ccccc2OCc2cn(CCN3CCc4cc(OC)c(OC)cc4C3)nn2)cc1,fold change (FC),[1],11.6
same,pIC50,K562,4.10
same,pIC50,K562/A02,< 4.00
COc1cc2c(cc1OC)CN(CCn1cc(COc3ccccc3C(=O)Nc3ccc([N+](=O)[O-])cc3)nn1)CC2,fold change (FC),[1],4.6
same,pIC50,K562,< 4.00
same,pIC50,K562/A02,< 4.00
CCCCc1ccc(NC(=O)c2ccccc2OCc2cn(CCN3CCc4cc(OC)c(OC)cc4C3)nn2)cc1,fold change (FC),[1],15.5
same,pIC50,K562,< 4.00
same,pIC50,K562/A02,< 4.00
COc1cc2c(cc1OC)CN(CCn1cc(COc3ccccc3C(=O)Nc3ccc(OC(F)(F)F)cc3)nn1)CC2,fold change (FC),[1],21.4
same,pIC50,K562,< 4.00
same,pIC50,K562/A02,< 4.00
COc1cccc2c1C(=O)c1c(O)c3c(c(O)c1C2=O)C[C@@](O)(C(=O)CO)C[C@@H]3O[C@H]1C[C@H](N)[C@H](O)[C@H](C)O1 [DOXORUBICIN HYDROCHLORIDE],fold change (FC),[1],1
same,pIC50,K562,5.37
same,pIC50,K562/A02,4.01
COc1cc2c(cc1OC)CN(CCn1cc(COc3ccccc3C(=O)Nc3ccc(C)cc3)nn1)CC2,fold change (FC),[1],12.6
same,pIC50,K562,< 4.00
same,pIC50,K562/A02,< 4.00
COc1cc2c(cc1OC)CN(CCn1cc(COc3ccccc3C(=O)Nc3ccc(C(C)(C)C)cc3)nn1)CC2,fold change (FC),[1],33.5
same,inhibition (INH),[4],Dose-dependent effect
same,fold change (FC),[5],13.5
same,fold change (FC),[6],7.5
same,fold change (FC),[7],3.9
same,fold change (FC),[8],2.4
same,fold change (FC),[9],1.6
same,fold change (FC),[10],1.4
same,fold change (FC),[11],1.4
same,fold change (FC),[12],<= 31.4
same,fold change (FC),[13],<= 31.4
same,fold change (FC),[14],<= 31.4
same,fold change (FC),[15],40.34
same,fold change (FC),[16],11.83
same,fold change (FC),[17],8.16
same,fold change (FC),[18],4.93
same,fold change (FC),[19],2.96
same,pIC50,K562,< 4.00
same,pIC50,K562/A02,< 4.00
same,inhibition (INH),[2],Dose-dependent effect
same,inhibition (INH),[3],Active
same,inhibition (INH),[20],Dose-dependent effect
same,Ratio,[21],1.4
same,K,[22],0.0067 s⁻¹
COc1cc2c(cc1OC)CN(CCn1cc(COc3ccccc3C(=O)Nc3ccc(Cl)cc3)nn1)CC2,fold change (FC),[1],14
same,pIC50,K562,< 4.00
same,pIC50,K562/A02,< 4.00
COc1cccc(NC(=O)c2ccccc2OCc2cn(CCN3CCc4cc(OC)c(OC)cc4C3)nn2)c1,fold change (FC),[1],5.6 to 11.1
same,pIC50,K562,< 4.00
same,pIC50,K562/A02,< 4.00
COc1cc2c(cc1OC)CN(CCc1ccc(NC(=O)c3cc(OC)c(OC)cc3NC(=O)c3cnc4ccccc4c3)cc1)CC2,fold change (FC),[1],49.1
same,fold change (FC),[15],31.98
same,fold change (FC),[16],16.86
same,fold change (FC),[17],10.37
same,fold change (FC),[18],6.1
same,fold change (FC),[19],3.55
same,pIC50,K562,4.50
same,pIC50,K562/A02,4.57
COc1cc2c(cc1OC)CN(CCn1cc(COc3ccccc3C(=O)Nc3cccc(Cl)c3)nn1)CC2,fold change (FC),[1],4.3
same,pIC50,K562,4.06
same,pIC50,K562/A02,< 4.00
